# Reference: article PMC10159923 (Lab on a chip, 2023)
# Assays:
# A431 cells = experiment: Phase contrast imaging of cell spreading on coated metasurfaces; type: cell-based, human; conditions: Fig. S2
# [1] = tested on: cells (cell type not given); conditions: among others, including collagen and PDL; cited from earlier work
# PAR1/PAR2 = experiment: MEIRS cellular response of A431 cells to PAR peptides / control peptide; type: cell-based, human
# How it was run: (§1)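 A431 cells (ATCC, passage <15) were seeded at ~500,000/mL in DMEM + 10% FBS on fibronectin-coated (10 μg/mL) metasurface wells and incubated overnight. Medium was then swapped to L15 + 1% antibiotic-antimycotic. One baseline spectrum preceded manual addition of peptide in L15. FTIR reflectance was taken at room temperature, every 4 min per well, for 1 h. Spectra were differenced from t = 0, and first-PC signals were extracted from the protein, plasmonic and lipid windows (mean ± standard error, n = 4).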
# PAR1 = target: T1, PAR1 (Homo sapiens, UniProt P25116); experiment: MEIRS cellular response of A431 cells to PAR1 activating peptide; type: cell-based
# T1 sequence (P25116 22-425): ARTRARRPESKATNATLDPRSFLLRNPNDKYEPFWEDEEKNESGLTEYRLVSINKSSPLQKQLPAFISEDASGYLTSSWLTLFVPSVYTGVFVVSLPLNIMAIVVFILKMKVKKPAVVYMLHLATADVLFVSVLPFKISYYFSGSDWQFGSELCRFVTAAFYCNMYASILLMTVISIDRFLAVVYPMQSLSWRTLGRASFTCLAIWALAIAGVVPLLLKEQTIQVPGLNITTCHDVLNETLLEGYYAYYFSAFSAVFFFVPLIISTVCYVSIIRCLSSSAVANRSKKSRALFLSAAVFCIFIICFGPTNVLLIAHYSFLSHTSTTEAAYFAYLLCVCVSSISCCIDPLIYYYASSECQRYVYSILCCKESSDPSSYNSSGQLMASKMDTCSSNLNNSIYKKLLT
# How it was run: as §1
substance,measurement,setting,value
fibronectin,"cell spreading, phase contrast morphology",A431 cells,cells spread well
same,best coating material by electric impedance,[1],often the best coating material
VKGILS-NH2,cellular response to control peptide,"PAR1/PAR2; MEIRS PC1 signal, n = 4",very little response from the cells
SFLLR-NH2,course of cellular signal after maximal point,PAR1; MEIRS PC1 signal,decreased right after the maximal point was reached
same,duration of gradual decrease in cellular signal back to baseline level,"PAR1; MEIRS PC1 signal, after peak",about 30 min
same,time of cellular signal peak after peptide addition,"PAR1; MEIRS PC1 signal, Δt = 4 min, n = 4",8 to 12 min
same,initial change in cellular signal on addition of peptide,PAR1; as soon as the peptides were added,rapid increase in the cellular signal
same,peak amplitude of cellular signal (SFLLR vs SLIGKV),PAR1/PAR2; 100 μM,similar
